An excerpt weighted towards active compounds, which were near 0.63% of everything screened.
GSK3A inh = human GSK-3 alpha kinase inhibition; P49840; inhibition, % at 10 µM; ADP-Glo luminescence, 60 min; hit rate 0.1% among 320,000;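 active = more than half of replicates show inhibition above 20%; inconclusive = some but at most half of replicates above 20% inhibition; inactive = no replicate shows inhibition above 20%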;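 also: GST-tagged GSK-3 alpha with peptide substrate and 25 µM ATP; 0% = DMSO neutral wells and 100% = GW8510 positive control wells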
MT1-MMP act inh = inhibitors of human MT1-MMP activation | P50281 | HT1080 RFP-PRO-GFP cells, GFP/RFP ratio fluorescence, overnight; percent of plate control window, DMSO zero | GFP/RFP ratio change, % at 20 µM | hit rate 0.061% among 360,000 | AID 651647;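 active = GFP/RFP ratio change of at least 30% with cell ATP level not reduced by more than half and red fluorescence within 50% of control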
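system = RFP-PRO-GFP reporter HT1080 cells | dosing = 20 µM single dose, 1% DMSO | timing = overnight cell settling, then overnight compound exposure, 37 °C, 5% CO2 | read-out basis = GFP/RFP fluorescence ratio | controls = DMSO and RFP-L50D-GFP cell wells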
DSG3 Ab inh = human desmoglein-3 autoantibody binding inhibition; P32926; DSG3-coupled beads, scFv-anti-DSG3-GFP binding, flow cytometry; hits give low values; binding (percent of control), % at 10 µM; hit rate 0.48% among 310,000; AID 588358;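 active = binding more than 3 SD below its plate's average and above zero; inconclusive = below that plate limit but binding exactly zero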;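 also: hits lower antibody fragment binding to DSG3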
Target sequence (P32926 whole entry, looked up, the tested form may be a part): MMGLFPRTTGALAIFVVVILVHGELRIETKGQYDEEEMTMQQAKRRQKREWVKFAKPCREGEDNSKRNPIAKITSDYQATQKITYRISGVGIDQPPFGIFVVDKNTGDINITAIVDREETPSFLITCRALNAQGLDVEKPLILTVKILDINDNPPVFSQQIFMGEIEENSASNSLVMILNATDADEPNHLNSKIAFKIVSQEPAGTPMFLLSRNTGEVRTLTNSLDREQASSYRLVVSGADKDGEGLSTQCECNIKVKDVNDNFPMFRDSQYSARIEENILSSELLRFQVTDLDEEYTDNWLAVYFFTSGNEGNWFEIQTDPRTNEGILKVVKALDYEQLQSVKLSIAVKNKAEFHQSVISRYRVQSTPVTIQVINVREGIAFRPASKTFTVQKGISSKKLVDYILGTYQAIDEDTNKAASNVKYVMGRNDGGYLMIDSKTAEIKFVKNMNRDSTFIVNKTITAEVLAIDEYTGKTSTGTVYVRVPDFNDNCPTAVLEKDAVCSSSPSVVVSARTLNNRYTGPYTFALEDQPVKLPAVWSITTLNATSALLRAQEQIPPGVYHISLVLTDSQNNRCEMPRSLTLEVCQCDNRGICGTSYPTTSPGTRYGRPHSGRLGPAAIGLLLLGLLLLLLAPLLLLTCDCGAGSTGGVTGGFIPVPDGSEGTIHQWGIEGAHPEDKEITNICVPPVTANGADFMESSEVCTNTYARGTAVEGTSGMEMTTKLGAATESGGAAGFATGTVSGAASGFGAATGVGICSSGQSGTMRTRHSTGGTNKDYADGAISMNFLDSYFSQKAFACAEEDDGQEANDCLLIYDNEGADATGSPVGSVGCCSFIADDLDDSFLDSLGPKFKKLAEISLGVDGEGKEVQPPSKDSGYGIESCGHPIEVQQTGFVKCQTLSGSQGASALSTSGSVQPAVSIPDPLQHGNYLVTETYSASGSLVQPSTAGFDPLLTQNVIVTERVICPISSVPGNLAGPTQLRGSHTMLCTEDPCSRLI
STK33 inh = human STK33 kinase inhibition. hit rate 0.073% among 320,000. purified STK33, MBP phosphorylation, ADP-Glo luminescence. inhibition, % at 10 µM. Q9BYT3. AID 2661;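 active = inhibition at or above 25%, using the most active replicate where run in duplicate; inactive = inhibition below 25%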
GSK3B inh = inhibitors of human GSK3beta kinase; P49841; GST-GSK3beta kinase, ADP-Glo luminescence, 60 min; hits give low values; activity score (negative = inhibition), % at 10 µM; hit rate 0.038% among 300,000; AID 2097;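 active = more than half of replicate wells score below -50%, meaning over 50% inhibition versus plate controls; inconclusive = some replicates but at most half score below -50%; inactive = no replicate scores below -50%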;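 also: 0% = median DMSO wells and -100% = median GW8510 positive control wells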
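Assay system: GST-tagged human GSK3beta kinase, cell-free; Input: 1.6 ng GSK3beta; Medium: Tris/MgCl2 kinase buffer; Timing: 60 min enzyme reaction, room temperature; Signal: ADP-Glo luminescence quantifying ADP generated by kinase; Evaluation: score relative to plate controls; Benchmarks: DMSO neutral wells and GW8510 at 20 µM as positive.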
MT1-MMP act val = MT1-MMP (human) activation inhibition, single-concentration validation. inhibition, % at 20 µM. HT1080 RFP-PRO-GFP cells, GFP and RFP fluorescence ratio, overnight. shares compounds with MT1-MMP act inh. AID 652235. hit rate 10% among 200;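 active = inhibition of at least 50% in the primary cell screen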
Numbers without * were called inactive; ? = inconclusive; / = no result given.

SMILES	GSK3A inh	MT1-MMP act inh	DSG3 Ab inh	STK33 inh	GSK3B inh	MT1-MMP act val
O=C(O)C1=CCC(c2ccc(Cl)c(Cl)c2)N(S(=O)(=O)c2ccc(F)cc2)C1c1cccc(F)c1 (stereo unspecified)	/	3	/	/	/	/
CCSc1nc(=S)n(Cc2ccccc2)c(C)c1C(C)=O	-2	35*	90	-1	-1	8
O=c1[nH]cnc2sc(-c3ccccc3)cc12	-1	34*	106	1	-1	1
CCn1c(O)c(/C=N/n2cnnc2)sc1=S	1	30*	102	-2	1	3
Cc1cc2ccccc2n1CCNC(=O)C1CCCCC1	-1	38*	96	-1	2	2
COc1cc(OC)c(C(=O)OCC(=O)Nc2cccc(S(=O)(=O)NC3=NCCCCC3)c2)cc1OC	/	2	102	/	/	/
COc1cc(/C=C2/CC/C(=C/c3ccc(O)c(OC)c3)C2=O)ccc1O	1	9	86	5	1	/
Cc1ccsc1/C=N/Nc1ncnc2nc[nH]c12	46	4	95	9	-26	/
Cc1cc2cc(CN3C(=O)c4ccccc4C3=O)ccc2n1C	-1	32*	102	-1	0	13
COc1cccc(/C=C2\Oc3cc(OCC(=O)N4Cc5ccccc5C[C@H]4C(=O)O)ccc3C2=O)c1	5	1	108	15	1	/
COc1ccccc1NC(=O)c1ccc(S(=O)(=O)N(C)c2ccccc2OC)cc1	-2	35*	?	-2	/	10
COc1ccc(C(NC(=O)C2CCN(CCOc3ccc(Cl)cc3Cl)CC2)c2cccs2)cc1 (stereo unspecified)	/	3	/	/	/	/
CCC(CC)C(=O)N(C)c1c(C)nc2c(OCCC3CCCCC3)cccn12	/	6	/	/	/	/
O=C(NCc1cccs1)C1C(=O)Nc2ccccc2C(=O)N1C1CCCC1 (stereo unspecified)	/	3	/	/	/	/
Cc1c(NC(=S)/C=C2\N(C)c3ccccc3C2(C)C)c(=O)n(-c2ccccc2)n1C	-1	33*	104	-1	-2	13
Cc1ccc(Cn2cc(SCC(=O)Nc3nccs3)c3ccccc32)cc1	1	19	104	1	-8	/
CCOC(=O)C1=C[C@@H](C(C)(C)C)N(S(=O)(=O)c2ccccc2C)[C@H]1c1ccc(Cl)cc1	/	-2	/	/	/	/
Cc1cc2cc(CNC(=S)Nc3ccc(OC(F)F)cc3)ccc2n1C	-1	47*	63*	-1	7	19
O=C(O)c1ccc(N=N/C(=N\Nc2ccc(C(=O)O)cc2)c2ccccc2)cc1	/	31*	/	5	-2	23
O=C1CSC(=S)N1CC1CCCO1 (stereo unspecified)	0	35*	104	0	-1	1
Cc1nc2sc3c(c2c(=O)n1N)CCC3	-2	1	104	-2	-2	/
CC(=O)Nc1ccc(CNc2nc3cc(-c4ccsc4)sc3c(=O)n2C)cc1	/	-1	/	/	/	/
COC(=O)C[C@@H]1CC[C@H](NC(=O)Nc2ccc(OC)cc2)[C@@H](CO)O1	/	1	/	/	/	/
COc1ccc(-c2csc3ncnc(N4CCN(S(=O)(=O)c5cccs5)CC4)c23)cc1	-1	-6	101	0	-4	/
Cc1cnc(NC(=O)c2sc(Nc3ccccc3)nc2N)o1	25	-2	95	5	-4	/
SMILES	GSK3A inh	MT1-MMP act inh	DSG3 Ab inh	STK33 inh	GSK3B inh	MT1-MMP act val
CC1=NN(c2ccccc2)C(=O)/C1=C/C=C/C=C/N(C)C	9	40*	99	7	-7	38
CN(C)c1ccc(Cc2cc3c(O)ccc(O)c3cc(Cc3ccc(N(C)C)cc3)c2=O)cc1	/	33*	80	/	/	23
CCn1c(=O)c(=O)[nH]c2cc(C(=O)NC3CCCc4ccccc43)ccc21 (stereo unspecified)	-1	31*	100	-1	-3	34
Nc1c(-c2ccccn2)cnn1-c1nc(-c2ccc(F)cc2)cs1	0	-5	107	0	-5	/
CC1(C)CCCN(C(=O)c2ccc3c(c2NCCO)C(=O)c2ccccc2C3=O)C1	2	40*	92	3	0	32
COc1ccccc1NC(=O)CCN1C(=O)/C(=C\c2cc(OC)c(OC)c(OC)c2)SC1=S	3	36*	?	-1	2	20
COc1ccc(C(=O)NCc2ccc3c(c2)cc(C)n3C)cc1	0	31*	98	1	2	2
CCN(CC)CC(C)(C)C(=O)/C=C/c1ccc(/C=C/C(=O)C(C)(C)CN(CC)CC)cc1	/	-21	/	/	/	/

Source: PubChem BioAssay (several laboratories)
